From ChEMBL document CHEMBL1208762, “Enhanced selectivity profile of pyrazole-urea based DFG-out p38alpha inhibitors” (Bioorg Med Chem Lett, 2010) come the findings set out here.

Molecules are shown by their SMILES. Values after ≈ are worked out from the molar mass of the structure shown.

Series [1] concerns the target T1, Mitogen-activated protein kinase 14 (Homo sapiens, UniProt Q16539). Put plainly: Inhibition of unactive p38alpha. The method, boiled down:
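Unactive p38α preincubated with compound, then activated by MKK6 and diluted into an MK2 plus substrate mixture (cascade format). IC50 is the mean of three experiments, SD <15%.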

Series [2] concerns the target T1, Mitogen-activated protein kinase 14. Kind of series: Inhibition of active p38alpha. The method, boiled down:
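Compound preincubated with active p38α; kinase activity then read by adding MK2 and its substrate (cascade format). IC50 is the mean of three experiments, SD <15%.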

Series [3] is described as follows: Solubility of the compound in phosphate buffer at pH 6.5 by turbidimetric. It is filed as physicochemical. The method, boiled down:
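Kinetic solubility measured turbidimetrically in phosphate buffer at pH 6.5. The value is reported as a range between the minimum and maximum kinetic solubility, in µM.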

Series [4] can be described thus: Permeability of the compound by PAMPA method. In kind it is ADME.
Series [5] deals with hERG (KCNH2) (Homo sapiens, UniProt Q12809). Kind of series: Displacement of [3H]dofetilide from human ERG at 10 uM. Particulars: probe [3H]dofetilide.
For series [6], the target named is T2, CYP1A2 (Homo sapiens, UniProt P05177).
T2 sequence (P05177 whole entry): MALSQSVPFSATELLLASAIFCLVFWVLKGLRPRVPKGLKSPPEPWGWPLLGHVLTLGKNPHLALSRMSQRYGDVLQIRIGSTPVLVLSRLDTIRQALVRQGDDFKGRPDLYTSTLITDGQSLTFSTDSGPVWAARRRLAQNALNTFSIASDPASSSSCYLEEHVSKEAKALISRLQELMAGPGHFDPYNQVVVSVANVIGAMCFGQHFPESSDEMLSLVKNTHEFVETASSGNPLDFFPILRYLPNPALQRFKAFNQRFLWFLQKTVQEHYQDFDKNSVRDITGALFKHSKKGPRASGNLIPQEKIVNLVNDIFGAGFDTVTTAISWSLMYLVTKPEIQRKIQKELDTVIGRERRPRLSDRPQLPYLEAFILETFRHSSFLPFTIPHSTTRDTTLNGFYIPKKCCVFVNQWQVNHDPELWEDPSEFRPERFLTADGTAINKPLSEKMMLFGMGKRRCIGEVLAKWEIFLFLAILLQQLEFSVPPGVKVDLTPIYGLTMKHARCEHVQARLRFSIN
Kind of series: Inhibition of CYP1A2 at 3 uM. It is filed as ADME. The method, boiled down: (§1)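 Compound tested at 3 µM against a cocktail of CYP1A2, 2C9, 2D6 and 3A4; the result is given as % inhibition for each isoform.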

Series [7] has as its target CYP2C9 (Homo sapiens, UniProt P11712). Put plainly: Inhibition of CYP2C9 at 3 uM. In kind it is ADME. The procedure, abridged: as §1
The target of series [8] is CYP2D6 (Homo sapiens, UniProt P10635). Kind of series: Inhibition of CYP2D6 at 3 uM. It is filed as ADME. The procedure, abridged: as §1
Series [9] has as its target CYP3A4 (Homo sapiens, UniProt P08684). Kind of series: Inhibition of CYP3A4 at 3 uM. It is filed as ADME. The method, boiled down: as §1

Chain of CYP3A4 (P08684 whole entry): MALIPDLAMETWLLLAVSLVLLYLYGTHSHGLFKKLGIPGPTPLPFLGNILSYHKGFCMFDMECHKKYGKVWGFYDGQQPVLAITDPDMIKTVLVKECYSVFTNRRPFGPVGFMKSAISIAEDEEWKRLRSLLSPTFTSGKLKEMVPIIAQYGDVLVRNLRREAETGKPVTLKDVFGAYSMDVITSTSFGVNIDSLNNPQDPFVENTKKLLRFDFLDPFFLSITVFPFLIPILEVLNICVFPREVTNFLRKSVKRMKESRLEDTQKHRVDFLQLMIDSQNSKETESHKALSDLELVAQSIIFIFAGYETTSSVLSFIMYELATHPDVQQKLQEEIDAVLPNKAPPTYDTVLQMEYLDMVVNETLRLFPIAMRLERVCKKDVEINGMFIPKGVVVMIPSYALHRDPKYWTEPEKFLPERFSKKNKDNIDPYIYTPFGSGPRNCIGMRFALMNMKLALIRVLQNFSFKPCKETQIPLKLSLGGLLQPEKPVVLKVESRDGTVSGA
T1 sequence (Q16539 whole entry): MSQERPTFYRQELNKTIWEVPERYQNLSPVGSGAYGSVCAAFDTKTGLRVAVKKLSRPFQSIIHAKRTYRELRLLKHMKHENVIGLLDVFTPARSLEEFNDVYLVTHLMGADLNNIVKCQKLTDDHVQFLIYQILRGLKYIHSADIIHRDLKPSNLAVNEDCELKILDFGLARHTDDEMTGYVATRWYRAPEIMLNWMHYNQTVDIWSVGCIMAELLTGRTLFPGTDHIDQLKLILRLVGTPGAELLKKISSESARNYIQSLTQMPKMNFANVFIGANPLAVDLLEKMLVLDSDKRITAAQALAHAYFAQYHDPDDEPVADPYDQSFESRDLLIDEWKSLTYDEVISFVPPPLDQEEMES
Chain of CYP2D6 (P10635 whole entry): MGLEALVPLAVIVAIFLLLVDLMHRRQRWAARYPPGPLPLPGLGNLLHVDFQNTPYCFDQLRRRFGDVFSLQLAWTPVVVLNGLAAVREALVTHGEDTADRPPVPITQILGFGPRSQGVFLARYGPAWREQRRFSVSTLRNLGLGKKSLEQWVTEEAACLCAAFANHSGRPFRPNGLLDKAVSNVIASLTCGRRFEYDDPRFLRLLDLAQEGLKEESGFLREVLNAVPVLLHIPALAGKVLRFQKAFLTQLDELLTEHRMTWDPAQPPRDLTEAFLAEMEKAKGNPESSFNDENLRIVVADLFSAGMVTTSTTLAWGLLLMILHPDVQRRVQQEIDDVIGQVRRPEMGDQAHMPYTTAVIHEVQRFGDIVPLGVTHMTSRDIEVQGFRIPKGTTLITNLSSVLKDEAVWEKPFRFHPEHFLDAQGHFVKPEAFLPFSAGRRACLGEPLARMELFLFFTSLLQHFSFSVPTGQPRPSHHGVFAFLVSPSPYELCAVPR
Chain of CYP2C9 (P11712 whole entry): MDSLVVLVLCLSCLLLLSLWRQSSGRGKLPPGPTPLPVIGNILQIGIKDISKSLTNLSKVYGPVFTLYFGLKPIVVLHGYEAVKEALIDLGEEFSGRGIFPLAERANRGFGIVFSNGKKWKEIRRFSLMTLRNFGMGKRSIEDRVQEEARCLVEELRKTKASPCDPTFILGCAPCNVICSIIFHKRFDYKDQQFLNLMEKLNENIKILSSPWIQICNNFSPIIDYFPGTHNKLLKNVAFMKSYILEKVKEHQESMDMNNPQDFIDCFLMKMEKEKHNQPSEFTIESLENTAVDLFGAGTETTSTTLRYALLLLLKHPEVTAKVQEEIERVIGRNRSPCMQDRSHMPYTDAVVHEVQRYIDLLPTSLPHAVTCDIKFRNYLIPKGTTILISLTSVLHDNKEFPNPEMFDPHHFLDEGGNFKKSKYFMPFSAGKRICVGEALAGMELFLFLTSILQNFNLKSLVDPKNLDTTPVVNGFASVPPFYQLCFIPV
Chain of hERG (KCNH2) (Q12809 whole entry): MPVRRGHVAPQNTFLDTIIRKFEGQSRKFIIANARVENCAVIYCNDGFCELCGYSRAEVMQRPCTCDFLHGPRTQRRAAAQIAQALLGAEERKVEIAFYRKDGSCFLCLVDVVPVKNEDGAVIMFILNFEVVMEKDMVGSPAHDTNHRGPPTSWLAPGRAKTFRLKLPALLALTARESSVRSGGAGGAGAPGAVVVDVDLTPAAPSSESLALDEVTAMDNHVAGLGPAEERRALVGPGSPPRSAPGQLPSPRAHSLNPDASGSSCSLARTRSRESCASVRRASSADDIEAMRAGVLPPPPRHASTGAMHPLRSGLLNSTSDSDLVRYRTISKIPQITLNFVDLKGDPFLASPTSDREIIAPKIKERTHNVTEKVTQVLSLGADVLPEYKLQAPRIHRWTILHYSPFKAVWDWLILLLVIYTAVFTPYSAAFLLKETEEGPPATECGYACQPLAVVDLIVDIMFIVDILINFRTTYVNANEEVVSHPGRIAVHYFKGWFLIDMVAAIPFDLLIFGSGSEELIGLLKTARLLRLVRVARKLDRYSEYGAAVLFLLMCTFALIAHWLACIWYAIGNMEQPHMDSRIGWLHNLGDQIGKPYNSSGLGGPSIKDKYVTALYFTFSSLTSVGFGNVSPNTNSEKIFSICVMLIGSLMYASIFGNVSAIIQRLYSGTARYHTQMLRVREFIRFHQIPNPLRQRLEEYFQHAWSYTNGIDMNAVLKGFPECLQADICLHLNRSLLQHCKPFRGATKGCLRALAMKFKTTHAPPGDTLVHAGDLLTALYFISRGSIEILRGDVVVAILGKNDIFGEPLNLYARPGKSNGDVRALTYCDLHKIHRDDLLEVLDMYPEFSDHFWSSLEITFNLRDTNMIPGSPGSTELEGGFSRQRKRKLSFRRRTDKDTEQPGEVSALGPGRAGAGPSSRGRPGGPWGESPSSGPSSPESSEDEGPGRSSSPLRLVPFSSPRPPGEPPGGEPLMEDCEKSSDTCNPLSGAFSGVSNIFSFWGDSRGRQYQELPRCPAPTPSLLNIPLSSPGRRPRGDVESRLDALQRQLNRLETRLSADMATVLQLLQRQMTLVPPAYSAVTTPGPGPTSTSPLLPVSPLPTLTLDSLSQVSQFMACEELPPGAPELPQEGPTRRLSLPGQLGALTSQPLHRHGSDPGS

Take `CC(C)(C)c1cc(NC(=O)Nc2ccccc2)n(-c2cccc(CN)c2)n1`: the results for the IC50 in series [1] and in series [2] were 2850 nM and greater than 16700 nM, respectively.
With `CC(C)(C)c1cc(NC(=O)Nc2ccccc2)n(-c2cccc(CNC(=O)CN)c2)n1`, the IC50 in [1] came to 176 nM; in series [2], 2300 nM.
In the case of `COC(=O)NCC(=O)NCc1cccc(-n2nc(C(C)(C)C)cc2NC(=O)Nc2ccccc2)c1`, the values for the IC50 in [1] and in [2] were 176 nM and 287 nM, respectively.
For `CC(C)(C)c1cc(NC(=O)Nc2ccccc2)n(-c2cccc(CNC(=O)CNC=O)c2)n1` the same measures were 68 nM and 332 nM.
In the case of `CC(=O)NCC(=O)NCc1cccc(-n2nc(C(C)(C)C)cc2NC(=O)Nc2ccccc2)c1`, the IC50 in [1] amounted to 6 nM; in series [2] it was 34 nM. This molecule also had a solubility (kinetic) in series [3] greater than 200 µM. In series [4], the Papp stood at 7.38 ×10⁻⁶ cm/s. Also, the inhibition at 10 µM in series [5] is -11%. The inhibition at 3 µM in [6] is 5%; in series [7] it was 0%; in series [8] it was 2%; in series [9], 0%.
For the molecule `CC(C)(C)c1cc(NC(=O)Nc2ccccc2)n(-c2cccc(CNC(=O)CNC(=O)c3ccccc3)c2)n1`, the IC50 in series [1] came to 169 nM; in series [2], 441 nM.
For `CC(C)(C)c1cc(NC(=O)Nc2ccccc2)n(-c2cccc(CNC(=O)CNC(=O)c3cccnc3)c2)n1` the same measures were 51 nM and 205 nM.
Turning to `Cc1cc(C(=O)NCC(=O)NCc2cccc(-n3nc(C(C)(C)C)cc3NC(=O)Nc3ccccc3)c2)no1`, the figures for the IC50 in series [1] and in [2] were 38 nM and 243 nM, respectively.
In the case of `CC(C)(C)c1cc(NC(=O)Nc2ccccc2)n(-c2cccc(CNC(=O)CNC(=O)c3ccco3)c2)n1`, the values for the IC50 in [1] and in series [2] were 18 nM and 88 nM, respectively.
For `CC(=O)NC(C)C(=O)NCc1cccc(-n2nc(C(C)(C)C)cc2NC(=O)Nc2ccccc2)c1` (stereo not given) the same measures were 168 nM and 480 nM.
As to `CC(=O)NC1(C(=O)NCc2cccc(-n3nc(C(C)(C)C)cc3NC(=O)Nc3ccccc3)c2)CCCC1`, the concentration for half-maximal inhibition (IC50) in [1] was found to be 715 nM; in series [2] it was 4550 nM.
Take `CC(C)(C)c1cc(NC(=O)Nc2ccccc2)n(-c2cccc(CNC(=O)CNS(C)(=O)=O)c2)n1`: the IC50 in series [1] is 108 nM; in series [2], 649 nM.
`CC(=O)NCC(=O)N(C)Cc1cccc(-n2nc(C(C)(C)C)cc2NC(=O)Nc2ccccc2)c1`: the IC50 in series [1] worked out at 211 nM; in series [2], 1600 nM.
The like results for `CC(C)(C)c1cc(NC(=O)Nc2ccccc2)n(-c2cccc(CNC(=O)CN3CCCC3=O)c2)n1` were, in that order, 68 nM and 296 nM.
As to `CC(C)(C)c1cc(NC(=O)Nc2ccccc2)n(-c2cccc(CNC(=O)CN3CCOC3=O)c2)n1`, the IC50 in series [1] came out at 185 nM; in series [2] it was 599 nM.
As to `CC(C)(C)c1cc(NC(=O)Nc2ccccc2)n(-c2cccc(CNC(=O)Cn3ccccc3=O)c2)n1`, the IC50 turned out to be 16 nM in series [1] and 63 nM in series [2]. In series [3], the kinetic solubility is 50 µM (≈ 24.9 µg/mL). The molecule also yielded a Papp in series [4] of 12.9 ×10⁻⁶ cm/s. Also, the inhibition at 10 µM in [5] was determined as 9%. The inhibition at 3 µM in series [6] turned out to be 4%; in [7] it was 6%; in series [8], 21%; in series [9] it was 30%.
Take `CC(C)(C)c1cc(NC(=O)Nc2ccccc2)n(-c2cccc(CNC(=O)Cn3ccnc3)c2)n1`: the IC50 in series [1] stood at 231 nM; in [2], 536 nM.
The like results for `Cc1nccn1CC(=O)NCc1cccc(-n2nc(C(C)(C)C)cc2NC(=O)Nc2ccccc2)c1` were, in that order, 132 nM and 677 nM.
Consider `CC(C)(C)c1cc(NC(=O)Nc2ccccc2)n(-c2cccc(CNC(=O)Cn3cccn3)c2)n1`, for which the half-maximal inhibitory concentration (IC50) in series [1] amounted to 48.8 nM; in series [2] it was 135 nM.
For `Cc1ccn(CC(=O)NCc2cccc(-n3nc(C(C)(C)C)cc3NC(=O)Nc3ccccc3)c2)n1`, the IC50 in series [1] stood at 27.9 nM; in [2], 201 nM. The same molecule displayed a solubility (kinetic) in [3] of 100 µM (≈ 48.6 µg/mL). Besides, the Papp in series [4] came to 4.8 ×10⁻⁶ cm/s. In addition, the inhibition at 10 µM in series [5] was found to be 3%. The inhibition at 3 µM in series [6] was 4%; in series [7], 5%; in series [8], 18%; in series [9], 26%.
With `Cc1cc(C)n(CC(=O)NCc2cccc(-n3nc(C(C)(C)C)cc3NC(=O)Nc3ccccc3)c2)n1`, the 50% inhibitory concentration (IC50) was 78.2 nM in series [1] and 331 nM in series [2].
In the case of `CC(C)(C)c1cc(NC(=O)Nc2ccccc2)n(-c2cccc(CNC(=O)CCC(=O)O)c2)n1`, the IC50 in series [1] turned out to be 37 nM; in series [2], 393 nM.
In the case of `CC(C)(CC(=O)NCc1cccc(-n2nc(C(C)(C)C)cc2NC(=O)Nc2ccccc2)c1)C(=O)O`, the results for the IC50 in [1] and in [2] were 39 nM and 3680 nM, respectively.
In the case of `CC(C)(C)c1cc(NC(=O)Nc2ccccc2)n(-c2cccc(CNC(=O)C3C[C@H]3C(=O)O)c2)n1` (stereo not given in full), the IC50 in series [1] came to 30 nM; in [2] it was 1100 nM.
Take `CC(C)(C)c1cc(NC(=O)Nc2ccccc2)n(-c2cccc(CNC(=O)C3CCCC[C@H]3C(=O)O)c2)n1` (stereo not given in full): the IC50 in [1] was 57 nM; in [2], 3360 nM.
As for `CC(C)(C)c1cc(NC(=O)Nc2ccccc2)n(-c2cccc(CNC(=O)C3CC=CC[C@H]3C(=O)O)c2)n1` (stereo not given in full), the results for the IC50 in series [1] and in [2] were 14 nM and 737 nM, respectively.
As to `CC(C)(C)c1cc(NC(=O)Nc2cccc3ccccc23)n(-c2cccc(CNC(=O)CCC(=O)O)c2)n1`, the IC50 in series [1] was determined as 5 nM; in series [2], 6 nM.

The IC50 is the concentration at which inhibition is half-maximal. Higher therefore signals weaker potency in that assay. By kinetic solubility is commonly meant the concentration staying in solution when a stock, usually in DMSO, is diluted into the medium. As usually defined, the Papp is a coefficient for how fast a substance crosses the barrier. A high value points to ready permeation. One may read the inhibition as the relative decrease from the control value, in per cent.
